Tests used:
[1] = target: T1, G-protein coupled receptor 39 (Homo sapiens, UniProt O43194); experiment: Agonist activity at human GPR39 expressed in HEK293 cells by IP1 assay; assay type: functional, cell-based
T1 sequence (O43194 whole entry): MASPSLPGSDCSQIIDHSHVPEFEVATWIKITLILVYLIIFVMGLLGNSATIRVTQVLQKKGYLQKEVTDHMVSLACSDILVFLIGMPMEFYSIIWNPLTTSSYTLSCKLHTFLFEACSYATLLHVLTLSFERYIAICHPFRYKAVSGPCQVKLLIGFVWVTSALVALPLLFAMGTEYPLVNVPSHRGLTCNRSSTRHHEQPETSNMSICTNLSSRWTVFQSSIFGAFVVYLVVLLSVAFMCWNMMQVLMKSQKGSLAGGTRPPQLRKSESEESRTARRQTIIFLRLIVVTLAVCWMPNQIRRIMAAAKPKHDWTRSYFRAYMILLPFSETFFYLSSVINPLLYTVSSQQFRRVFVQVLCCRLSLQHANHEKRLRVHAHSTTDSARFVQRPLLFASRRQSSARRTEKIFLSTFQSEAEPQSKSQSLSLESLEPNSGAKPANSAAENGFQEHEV
Outline: (§1)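 Gαq signalling read as inositol-1-phosphate (IP1) accumulation in HEK293 cells overexpressing human, mouse or rat GPR39. EC50 taken from an 11-point dose–response curve run in triplicate. Replicates range from 1 to 4, with standard deviation where available.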

[2] = target: T2, G-protein coupled receptor 39 (Mus musculus, UniProt Q5U431); experiment: Agonist activity at mouse GPR39 expressed in HEK293 cells by IP1 assay; assay type: functional, cell-based; outline: as §1
T2 sequence (Q5U431 whole entry): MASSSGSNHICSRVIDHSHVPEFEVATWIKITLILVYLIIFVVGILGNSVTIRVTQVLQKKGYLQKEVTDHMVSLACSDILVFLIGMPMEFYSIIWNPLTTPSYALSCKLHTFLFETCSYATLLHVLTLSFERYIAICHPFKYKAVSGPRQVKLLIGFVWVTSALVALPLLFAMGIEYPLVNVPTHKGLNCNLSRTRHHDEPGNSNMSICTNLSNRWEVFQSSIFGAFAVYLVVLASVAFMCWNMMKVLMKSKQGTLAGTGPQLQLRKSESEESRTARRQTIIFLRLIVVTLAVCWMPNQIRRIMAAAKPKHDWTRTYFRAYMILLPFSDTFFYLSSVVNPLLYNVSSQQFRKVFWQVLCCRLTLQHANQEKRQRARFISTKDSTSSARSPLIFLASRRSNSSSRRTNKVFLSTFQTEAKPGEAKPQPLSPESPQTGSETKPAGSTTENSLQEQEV

[3] = target: T3, Protein Gpr39 (Rattus norvegicus, UniProt A6QR73); experiment: Agonist activity at rat GPR39 by IP1 assay; assay type: functional; outline: as §1
T3 sequence (A6QR73 whole entry): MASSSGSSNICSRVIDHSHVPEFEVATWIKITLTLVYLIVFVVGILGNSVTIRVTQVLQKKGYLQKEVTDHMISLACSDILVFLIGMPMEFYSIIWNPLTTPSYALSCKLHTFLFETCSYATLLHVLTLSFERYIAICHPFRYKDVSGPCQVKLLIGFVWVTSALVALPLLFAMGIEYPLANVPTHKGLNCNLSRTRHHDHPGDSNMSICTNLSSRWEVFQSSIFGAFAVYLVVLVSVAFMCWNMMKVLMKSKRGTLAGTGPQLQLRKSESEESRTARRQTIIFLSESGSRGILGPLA

[4] = Oral bioavailability in Sprague-Dawley rat at 5 mg/kg; assay type: ADME, organism-based; conditions: in vivo
Outline: (§2)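 Sprague–Dawley rats received a single iv dose of 2 mg/kg or an oral dose of 5 mg/kg. Vehicle was 10% NMP, 30% PEG200 and 5% Solutol in water. Clearance was taken from the iv arm and bioavailability from the oral arm.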

[5] = target: T2, G-protein coupled receptor 39; experiment: Agonist activity at mouse GPR39 by IP1 assay; assay type: functional; outline: as §1
[6] = Clearance in Sprague-Dawley rat at 2 mg/kg, iv administered as single dose; assay type: ADME, organism-based; set-up: dose 2 mg/kg, route intravenous; conditions: in vivo; outline: as §2
[7] = target: T1, G-protein coupled receptor 39; experiment: Agonist activity at human GPR39 by IP1 assay; assay type: functional; outline: as §1
[8] = Hepatic clearance in rat liver microsomes; assay type: ADME
Outline: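 Predicted hepatic clearance calculated from intrinsic clearance in rat liver microsomes.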

[9] = Protection against cytokine-induced cell death in rat INS-1E cells assessed as caspase 3/7 activity; assay type: functional, cell-based
Outline: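 Rat insulinoma INS-1E cells (beta-cell phenotype) were treated with cytokines to induce cell death. Caspase 3/7 activity was the read-out. Dose–response run in triplicate.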

[10] = Induction of GLP1 secretion in mouse STC1 cells incubated for 2 hrs by fluorescent bead based ELISA method; assay type: functional, cell-based; conditions: STC-1, 2 h
Outline: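 Mouse enteroendocrine STC-1 cells, which express endogenous GPR39, were assayed for GLP-1 secretion over a dose–response run in triplicate. Maximal activity is expressed as fold increase in GLP-1 over the DMSO control.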

[11] = target: T3, Protein Gpr39; experiment: Agonist activity at rat GPR39 expressed in HEK293 cells by IP1 assay; assay type: functional, cell-based; outline: as §1
[12] = target: T4, G-protein coupled receptor 39 (Homo sapiens) (UniProt O43194); experiment: Agonist activity at human GPR39 expressed in HEK293 cells by cAMP assay relative to forskolin; assay type: functional, cell-based
T4 sequence (whole entry): T1 sequence (O43194 whole entry)
Outline: (§3)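 cAMP accumulation (Gαs signalling) in HEK293 cells overexpressing human GPR39. Dose–response curve run in triplicate, 1–16 replicates. EC50 derived from the curve. Percent efficacy is expressed relative to the cAMP response to 25 μM forskolin.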

[13] = target: T1, G-protein coupled receptor 39; experiment: Agonist activity at human GPR39 expressed in HEK293 cells by cAMP assay; assay type: functional, cell-based; outline: as §3
[14] = target: Growth hormone secretagogue receptor type 1 (Homo sapiens, UniProt Q92847); experiment: Binding affinity to human ghrelin receptor
[15] = test system: Mus musculus; experiment: Increase in GLP1 level in C57BL/6 mouse at 30 mg/kg, po concurrently dosed with 3 mg/kg, po DPP4 inhibitor PKF275-055 followed by glucose challenge after 1 hr post drug dose; assay type: functional
Outline: (§4)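 Male C57BL/6 mice were dosed orally with compound together with a DPP-IV inhibitor. After 1 h they were challenged with oral glucose at 3 g/kg. Active GLP-1 and plasma exposure were measured 30 min later. One-way ANOVA with Dunnett's post-test against the vehicle group.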

[16] = Protein binding in rat plasma; assay type: ADME, cell-free; conditions: read-out: PPB (converted)
[17] = Half life in C57BL/6 mouse at 10 mg/kg, po administered as single dose by LC/MS/MS method; assay type: ADME, organism-based; set-up: dose 10 mg/kg, route oral; conditions: in vivo
Outline: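 Male C57BL/6 mice, separate study with a single 10 mg/kg dose. Half-life calculated from the plasma concentration profile.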

[18] = Cmax in C57BL/6 mouse at 10 mg/kg, po administered as single dose after 1 to 1.5 hrs by LC/MS/MS method; assay type: ADME, organism-based; set-up: dose 10 mg/kg, route oral; conditions: in vivo
[19] = Protein binding in mouse plasma; assay type: ADME, cell-free; conditions: read-out: PPB (converted)
[20] = target: Neurotensin receptor type 1 (Homo sapiens, UniProt P30989); experiment: Binding affinity to human neurotensin 1 receptor
[21] = Cmax in C57BL/6 mouse at 100 mg/kg, po administered as single dose after 1 to 1.5 hrs by LC/MS/MS method; assay type: ADME, organism-based; set-up: dose 100 mg/kg, route oral; conditions: in vivo
[22] = Plasma concentration in C57BL/6 mouse at 30 mg/kg, po concurrently dosed with 3 mg/kg, po DPP4 inhibitor PKF275-055 followed by glucose challenge after 1 hr post drug dose; assay type: ADME, organism-based; outline: as §4
[23] = Cmax in C57BL/6 mouse at 30 mg/kg, po administered as single dose after 1 to 1.5 hrs by LC/MS/MS method; assay type: ADME, organism-based; set-up: dose 30 mg/kg, route oral; conditions: in vivo

Chain of Growth hormone secretagogue receptor type 1 (Q92847 whole entry): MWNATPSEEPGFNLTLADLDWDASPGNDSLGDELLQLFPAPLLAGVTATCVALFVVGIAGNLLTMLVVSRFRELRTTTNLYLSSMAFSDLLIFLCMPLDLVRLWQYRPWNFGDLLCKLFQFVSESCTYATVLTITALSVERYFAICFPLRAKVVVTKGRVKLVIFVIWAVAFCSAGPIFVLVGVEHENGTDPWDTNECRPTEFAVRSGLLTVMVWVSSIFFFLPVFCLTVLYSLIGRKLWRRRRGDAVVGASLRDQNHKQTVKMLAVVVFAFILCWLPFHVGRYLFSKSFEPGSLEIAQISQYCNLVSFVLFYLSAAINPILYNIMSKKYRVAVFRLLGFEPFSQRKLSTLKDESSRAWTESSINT
Chain of Neurotensin receptor type 1 (P30989 whole entry): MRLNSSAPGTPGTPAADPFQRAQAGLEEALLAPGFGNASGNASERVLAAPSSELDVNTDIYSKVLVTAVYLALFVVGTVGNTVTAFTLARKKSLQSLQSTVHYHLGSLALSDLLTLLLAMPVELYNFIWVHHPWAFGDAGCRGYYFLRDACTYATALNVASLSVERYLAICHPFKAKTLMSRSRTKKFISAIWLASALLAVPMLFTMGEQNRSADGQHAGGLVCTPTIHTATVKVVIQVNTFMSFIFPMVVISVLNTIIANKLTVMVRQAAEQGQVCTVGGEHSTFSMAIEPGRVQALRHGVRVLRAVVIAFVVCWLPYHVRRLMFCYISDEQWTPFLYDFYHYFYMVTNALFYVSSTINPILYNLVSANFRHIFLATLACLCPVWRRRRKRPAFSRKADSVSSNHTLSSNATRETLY

CNc1nc(NCC(C)(C)C)cc(-c2ccccn2)n1
EC50 [1]: 0.073 µM | EC50 [2]: 0.365 µM

O=S(=O)(NC[C@H]1CC[C@H](CNc2cc(-c3ccccn3)nc(NC3CC3)n2)CC1)c1cccc(F)c1
EC50 [3]: 0.001 µM | bioavailability [4]: 25% | EC50 [5]: 0.003 µM | clearance [6]: 42 mL/min/kg | EC50 [7]: 0.011 µM

CNc1nc(Nc2ccc(N(C)C(C)=O)cc2)cc(-c2ccccn2)n1
EC50 [1]: 1.18 µM | EC50 [2]: 2.61 µM

CNc1nc(NCC2CC2)cc(-c2ccccn2)n1
EC50 [1]: 0.164 µM | EC50 [2]: 0.115 µM

CNC(=O)c1ccc(CNc2cc(-c3ccccn3)nc(NC)n2)cc1
CLhep predicted [8]: 31.9 mL/min/kg | EC50 [1]: 0.03 µM | EC50 [2]: 0.008 µM

CNc1nc(NCc2ccc(NC(C)=O)cc2)cc(-c2ccccn2)n1
CLhep predicted [8]: 35.9 mL/min/kg | EC50 [9]: 1.2 µM | EC50 [10]: 4.4 µM | EC50 [1]: 0.005 µM | EC50 [11]: 0.002 µM | EC50 [2]: 0.002 µM | Efficacy [12]: 48% | EC50 [13]: 0.55 µM

COCCNc1nc(NCC2CC2)cc(-c2ccccn2)n1
EC50 [1]: 2.2 µM | EC50 [2]: 10 µM

CNc1nc(NCc2ccc(NC(C)=O)cc2F)cc(-c2ccccn2)n1
CLhep predicted [8]: 25.9 mL/min/kg | EC50 [9]: 0.04 µM | EC50 [10]: 0.2 µM | EC50 [1]: 0.001 µM | EC50 [11]: 0.0006 µM | Efficacy [12]: 55% | EC50 [13]: 0.35 µM

CNc1nc(NCC2CCCCC2)cc(-c2ccccn2)n1
EC50 [1]: 0.011 µM | EC50 [2]: 0.01 µM

c1ccc(-c2cc(NCC3CC3)ncn2)nc1
EC50 [1]: 22 µM | EC50 [2]: 10 µM

CN(C)c1nc(NCC2CC2)cc(-c2ccccn2)n1
EC50 [1]: > 25 µM | EC50 [2]: 6.72 µM

CNc1nc(NCc2ccc(NS(C)(=O)=O)cc2Cl)cc(-c2ccccn2)n1
CLhep predicted [8]: 41.3 mL/min/kg | IC50 [14]: > 30 µM | EC50 [9]: 0.02 µM | fold change (FC) [15]: 6 | EC50 [3]: 0.0004 µM | fraction unbound [16]: 0.007 | EC50 [10]: 0.06 µM | half-life [17]: 7 h | EC50 [1]: 0.0008 µM | Cmax [18]: 1.4 µM | EC50 [11]: 0.0004 µM | fraction unbound [19]: 0.009 | IC50 [20]: > 30 µM | Efficacy [12]: 64% | EC50 [13]: 0.06 µM | EC50 [7]: 0.0008 µM | Cmax [21]: 25.3 µM | concentration at 1 h [22]: 1.6 µM | Cmax [23]: 6.1 µM

CNc1nc(NCc2ccc(OC(F)(F)F)cc2)cc(-c2ccccn2)n1
CLhep predicted [8]: > 52.3 mL/min/kg | EC50 [1]: 0.013 µM | EC50 [2]: 0.007 µM

— ChEMBL document CHEMBL3352269, “Discovery of 2-Pyridylpyrimidines as the First Orally Bioavailable GPR39 Agonists” (ACS Med Chem Lett, 2014)
